In brackets after ≈: the same amount, converted by molar mass.
Tests used:
[1] = target: T1, C-C chemokine receptor type 4 (Homo sapiens, UniProt P51679); assay: Antagonist activity at CCR4 receptor in human whole blood assessed as F-actin polymerization after 30 mins by FACS-based flow cytometric analysis; conditions: for Kb: read-out: pA2 (converted)
T1 sequence (P51679 whole entry): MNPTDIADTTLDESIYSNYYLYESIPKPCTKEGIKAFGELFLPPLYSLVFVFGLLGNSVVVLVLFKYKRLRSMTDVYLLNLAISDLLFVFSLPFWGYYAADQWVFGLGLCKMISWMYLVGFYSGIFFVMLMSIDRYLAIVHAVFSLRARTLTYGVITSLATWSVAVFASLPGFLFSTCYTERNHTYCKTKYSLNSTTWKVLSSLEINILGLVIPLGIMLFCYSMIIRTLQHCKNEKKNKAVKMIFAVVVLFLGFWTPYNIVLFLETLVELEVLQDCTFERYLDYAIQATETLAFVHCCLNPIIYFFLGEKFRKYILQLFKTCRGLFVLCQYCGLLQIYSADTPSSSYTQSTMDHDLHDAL

[2] = Kinetic solubility of the compound by chemiluminescent nitrogen detection assay; type: physicochemical; conditions: for solubility kinetic: read-out: Kinetic_solubility
[3] = Lipophilicity, log D of the compound by chromatographic analysis; type: physicochemical
Outline: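 Chromatographic log D measured at pH 7.4.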

[4] = target: T1, C-C chemokine receptor type 4; assay: Antagonist activity at human recombinant CCR4 receptor expressed in CHO cell membranes by [35S]GTPgammaS binding assay; type: functional
[5] = Dissociation constant, pKa of the compound; type: physicochemical
[6] = Volume of distribution at steady state in CD rat at 1 mg/kg, iv and 1 mg/kg, po; type: ADME, organism-based; conditions: in vivo, read-out: Vdss
Outline: (§1)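 CD rat pharmacokinetics, with compounds given as solutions in DMSO–PEG200–H₂O (5:45:50); one analogue used a 10:40:50 ratio.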

[7] = Oral bioavailability in CD rat at 1 mg/kg; type: ADME, organism-based; conditions: in vivo; outline: as §1
in vivo [8] = conditions: CD, rat, iv, 1 mg/kg
in vivo [9] = conditions: CD, rat, iv, 1 mg/kg; remark: listed apart in the source
[10] = Oral bioavailability in Beagle dog at 1 mg/kg; type: ADME, organism-based, Canis lupus familiaris; conditions: in vivo
[11] = Volume of distribution at steady state in Beagle dog at 0.5 mg/kg, iv; type: ADME, organism-based, Canis lupus familiaris; design: dose 0.5 mg/kg, route intravenous; conditions: beagle, in vivo, read-out: Vdss
[12] = Plasma protein binding in human by equilibrium dialysis technique; type: ADME, cell-free; conditions: read-out: PPB (converted)
Outline: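 Rapid equilibrium dialysis in CD rat, beagle dog or human plasma, with compound at a nominal 1 μg/mL; n = 3.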

in vivo [13] = conditions: beagle, dog, iv, 0.5 mg/kg
in vivo [14] = conditions: beagle, dog, iv, 0.5 mg/kg; remark: listed apart in the source

| Structure (SMILES) | Kb [1] [nM] | solubility kinetic [2] [µg/mL] | chromatographic logD [3] | IC50 [4] [nM] | pKa [5] | other results |
| --- | --- | --- | --- | --- | --- | --- |
| COc1cc(F)cc2c1c(NS(=O)(=O)c1ccc(Cl)s1)nn2Cc1cccc(CNC(C)=O)c1 | 1000 | ≥ 161 | 4.1 | 39.8 |  |  |
| COc1ccc(COc2nc(Br)cnc2NS(=O)(=O)c2ccc(C)cc2)cc1OCCN(C)C |  |  | 2.9 |  |  |  |
| CC(=O)NCc1cccc(Cn2nc(NS(=O)(=O)c3ccc(Cl)s3)c3c(C(F)F)cccc32)c1 | 7940 | ≥ 188 | 3.7 | 100 | 5.6 |  |
| COc1cccc2c1c(NS(=O)(=O)c1ccc(Cl)s1)nn2Cc1cccc(CNC(C)=O)n1 |  | ≥ 182 | 3 | 126 |  |  |
| COc1cccc2c1c(NS(=O)(=O)c1ccc(Cl)s1)nn2Cc1ccnc(CNC(C)=O)c1 |  | ≥ 161 | 2.5 | 100 |  |  |
| COc1cccc2c1c(NS(=O)(=O)c1ccc(Cl)s1)nn2Cc1cc(CNC(C)=O)ccn1 | > 10000 | ≥ 141 | 2.6 | 158 |  |  |
| CC(=O)NCc1cccc(Cn2nc(NS(=O)(=O)c3ccc(Cl)s3)c3ccccc32)c1 |  | ≥ 117 | 3.3 | 251 | 5.93 |  |
| COc1cccc2c1c(NS(=O)(=O)c1ccc(Cl)s1)nn2Cc1cccc(CNC2COC2)c1 |  | 122 (≈ 235 µM) | 4.3 | 251 |  |  |
| CC(=O)NCc1cccc(Cn2nc(NS(=O)(=O)c3ccc(Cl)s3)c3c(O)cccc32)c1 | 794 | ≥ 166 | 2.9 | 12.6 | 6.12 | Vd [6]: 1.2 L/kg; bioavailability [7]: 12%; clearance (in vivo [8]): 19 mL/min/kg; half-life (in vivo [9]): 1.2 h |
| CC(=O)NCc1cccc(Cn2nc(NS(=O)(=O)c3ccc(Cl)s3)c3c(CO)cccc32)c1 | 1000 | ≥ 113 | 2.6 | 6.31 | 5.66 |  |
| COc1cccc2c1c(NS(=O)(=O)c1ccc(Cl)s1)nn2Cc1cccc(CNC(C)=O)c1 |  | ≥ 124 | 4.1 |  | 6.6 | bioavailability [10]: 49%; Vd [11]: 3.2 L/kg; fraction unbound [12]: 0.005 |
| COc1cccc2c1c(NS(=O)(=O)c1cccc(Cl)c1)nn2Cc1cccc(CNC(=O)C(C)(C)O)c1 |  | ≥ 198 | 4.5 | 50.1 | 7.06 |  |
| COc1cccc2c1c(NS(=O)(=O)c1ccc(Cl)s1)nn2Cc1cccc(CNC(=O)C2COC2)c1 | 1000 | ≥ 173 | 4 | 20 |  |  |
| O=C([C@H]1CCCCN1)N1CCN(c2nc(NCc3ccc(Cl)cc3Cl)c3cccnc3n2)CC1 |  |  | 2.9 |  |  |  |
| COc1cccc2c1c(NS(=O)(=O)c1ccc(C)c(F)c1)nn2Cc1cccc(CNC(=O)C(C)(C)O)c1 | 1260 | 36 (≈ 66.6 µM) | 4.5 | 15.8 | 7.26 |  |
| COc1cccc2c1c(NS(=O)(=O)c1ccc(Cl)s1)nn2Cc1cccc(CNC(=O)C2COCCN2C)c1 (single isomer, unassigned; isomer B) | 251 | ≥ 180 | 4.4 | 6.31 |  | Vd [11]: 5.7 L/kg; fraction unbound [12]: 0.014; Vd [6]: 1 L/kg; bioavailability [7]: 68%; half-life (in vivo [13]): 2.6 h; clearance (in vivo [14]): 22 mL/min/kg; clearance (in vivo [8]): 24 mL/min/kg; half-life (in vivo [9]): 1.3 h |
| COc1cccc2c1c(NS(=O)(=O)c1ccc(Cl)s1)nn2Cc1cccc(CNC(=O)C2COCCN2C)c1 (single isomer, unassigned; isomer A) |  |  |  |  |  | pA2 [1]: 6.6; Kinetic_solubility [2]: >= 203 ug ml-1; pIC50 ([4]; cho): 8.2 |
| COc1cccc2c1c(NS(=O)(=O)c1ccc(Cl)s1)nn2Cc1cccc(CNC(=O)C(C)(C)N)c1 | 141 | ≥ 180 | 3.3 | 15.8 |  | Vd [11]: 5 L/kg; fraction unbound [12]: 0.04; Vd [6]: 0.84 L/kg; bioavailability [7]: 29%; half-life (in vivo [13]): 2.4 h; clearance (in vivo [14]): 18 mL/min/kg; clearance (in vivo [8]): 15 mL/min/kg; half-life (in vivo [9]): 1.3 h |

| Structure (SMILES) | Kb [1] [nM] | solubility kinetic [2] [µg/mL] | chromatographic logD [3] | IC50 [4] [nM] | pKa [5] | other results |
| --- | --- | --- | --- | --- | --- | --- |
| COc1cccc2c1c(NS(=O)(=O)c1cccc(Cl)c1Cl)nn2Cc1cccc(CNC(=O)C(C)(C)O)c1 |  | 157 (≈ 272 µM) | 4.7 | 398 | 6.82 |  |
| COc1cccc2c1c(NS(=O)(=O)c1ccc(Cl)s1)nn2Cc1cccc(CNC(=O)[C@@H]2COCCN2)c1 | 79.4 | ≥ 212 | 3.9 | 15.8 |  | bioavailability [10]: 39%; Vd [11]: 3 L/kg; fraction unbound [12]: 0.018; Vd [6]: 0.78 L/kg; bioavailability [7]: 32%; half-life (in vivo [13]): 2.6 h; clearance (in vivo [14]): 41 mL/min/kg; clearance (in vivo [8]): 18 mL/min/kg; half-life (in vivo [9]): 1.2 h |
| CN[C@H](C)C(=O)NCc1cccc(Cn2nc(NS(=O)(=O)c3ccc(Cl)s3)c3c(OC)cccc32)c1 | 200 | 191 (≈ 348 µM) | 3.1 | 15.8 |  | bioavailability [10]: 81%; Vd [11]: 6 L/kg; fraction unbound [12]: 0.054; Vd [6]: 0.79 L/kg; bioavailability [7]: 19%; half-life (in vivo [13]): 5.9 h; clearance (in vivo [14]): 17 mL/min/kg; clearance (in vivo [8]): 17 mL/min/kg; half-life (in vivo [9]): 0.8 h |
| COc1c(F)ccc2c1c(NS(=O)(=O)c1ccc(Cl)s1)nn2Cc1cccc(CNC(C)=O)c1 | 3160 | ≥ 199 | 4.1 | 12.6 |  |  |
| COc1cccc2c1c(NS(=O)(=O)c1ccc(Cl)s1)nn2Cc1cccc(CNC(=O)[C@H]2COCCN2)c1 | 562 | ≥ 250 | 3.9 | 25.1 |  |  |
| COc1cccc2c1c(NS(=O)(=O)c1ccc(Cl)c(Cl)c1)nn2Cc1cccc(CNC(=O)C(C)(C)O)c1 |  | 76 (≈ 132 µM) | 5.1 | 398 | 6.76 |  |
| COc1cccc2c1c(NS(=O)(=O)c1ccc(Cl)s1)nn2Cc1cccc(CNC(=O)C2CCCO2)c1 (stereo not drawn) | 794 | ≥ 153 | 4.9 | 39.8 |  |  |
| CC(=O)NCc1cccc(Cn2nc(NS(=O)(=O)c3ccc(Cl)s3)c3c(C#N)cccc32)c1 |  | ≥ 155 | 2.5 | 316 | 5.4 |  |
| COc1ccc(F)c2c1c(NS(=O)(=O)c1ccc(Cl)s1)nn2Cc1cccc(CNC(C)=O)c1 |  | ≥ 177 | 4 | 79.4 |  |  |
| CC(=O)NCc1cccc(Cn2nc(NS(=O)(=O)c3ccc(Cl)s3)c3c(C(C)O)cccc32)c1 (stereo not drawn) | 501 | ≥ 208 | 2.7 | 20 | 5.62 | Vd [6]: 3.5 L/kg; bioavailability [7]: 35%; clearance (in vivo [8]): 13 mL/min/kg; half-life (in vivo [9]): 3.7 h |
| CC(=O)NCc1cccc(Cn2nc(NS(=O)(=O)c3ccc(Cl)s3)c3c(Cl)cccc32)c1 | 6310 | ≥ 226 | 3.8 | 31.6 | 6.03 |  |
| COc1cccc2c1c(NS(=O)(=O)c1ccc(Cl)s1)nn2Cc1cccc(CNC(=O)C2CCOCC2)c1 | 501 | ≥ 193 | 4.4 | 31.6 |  |  |
| CC(=O)NCc1cccc(Cn2nc(NS(=O)(=O)c3ccc(Cl)s3)c3c(F)cccc32)c1 | 5010 | ≥ 139 | 3 | 79.4 | 5.62 |  |
| CC(=O)NCc1cccc(Cn2nc(NS(=O)(=O)c3ccc(Cl)s3)c3c(C(C)(C)O)cccc32)c1 |  | ≥ 159 | 2.9 | 100 | 5.46 |  |
| CC(=O)NCc1cccc(Cn2nc(NS(=O)(=O)c3ccc(Cl)s3)c3c(C(C)=O)cccc32)c1 |  | 57 (≈ 110 µM) | 4.8 | 100 |  |  |
| COc1c(F)ccc2c1c(NS(=O)(=O)c1ccc(Cl)s1)nn2Cc1cccc(CNC(=O)C(C)(C)O)c1 | 631 | ≥ 174 | 4.1 | 39.8 |  |  |
| COc1cccc2c1c(NS(=O)(=O)c1ccc(Cl)s1)nn2Cc1cccc(CNC(=O)C2CCO2)c1 (stereo not drawn) |  | 124 (≈ 227 µM) | 4.5 | 31.6 |  |  |

— ChEMBL document CHEMBL2321840, “Synthesis and structure-activity relationships of indazole arylsulfonamides as allosteric CC-chemokine receptor 4 (CCR4) antagonists” (J Med Chem, 2013)
